Consider 48 sequences from the EternaBench riboswitch data.

For the data set, the system named is MS2 coat protein. As to the kind of experiment: apparent Kd, MS2 coat protein; higher = weaker binding; RNA-MaP array; FMN 200 µM where present. Summed up: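 Apparent Kd: the median of filtered binding-curve fits from single clusters. Designs were transcribed on Illumina sequencing-chip clusters by stalled E. coli RNA polymerase and titrated with SNAP-549-labelled MS2 coat protein from 0.7 or 1.5 nM, doubling to 3 µM, in 100 mM Tris-HCl pH 7.5, 80 mM KCl, 4 mM MgCl2, BSA, DTT, yeast tRNA and Tween-20. Each series ran without and then with constant ligand, and green signal was normalised to red-channel RNA signal and control-cluster median Fmax.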

[1] abbreviates: designed as: ON switch for flavin mononucleotide, no ligand.
Setting [2] is: ligand present: flavin mononucleotide, designed as: ON switch for flavin mononucleotide.
The mark [3] stands for this setting: designed as: OFF switch for flavin mononucleotide, no ligand.
Where [4] appears, read: ligand present: flavin mononucleotide, designed as: OFF switch for flavin mononucleotide.

“AAAGAAAACAUAGGAUAUGUAACAUGAGGAUCACCCAUGUAUACCUCGUAAGAGAUGAUGGAUGGACAGAAGGAUGAUCUCAGG”: the “apparent Kd” value is, setting by setting: under setting [1], 140 nM; under setting [2], 214 nM.
For “AUUUUAUAAUAGAAGGAGGACUUCAUGAGGAUCACCCAUGUGUUAGUACCUAGGAUAUGUAAUAACAUGAGGAUCACCCAUGUC”, in that order: 49.5 nM and 40.3 nM.
Turning to “UCUAUGAAGAUUCGUCAAUACAGUUAGGAUAUGAGAUACAUGAGGAUCACCCAUGUGCAUGUGGAUUAGAAGGAACAAUUAUCU”, the “apparent Kd” value reads like this: under setting [3], 33.2 nM; under setting [4], 30.8 nM.
Taken in the same sequence, the figures for “AAAAAACAUGAGGAUCACCCAUGUGAGGAUAUCUGUAUCCAAAAGGAAGUGUAGGAUCGGAGAAGGCACUAGGA” were 53.9 nM and 83.2 nM.
Taken in the same sequence, the figures for “ACAAGAUCAGGAUAUACAUGAGGAUCACCCAUGUAUAUCAAAAAGGGACUUUCUUAAUGUAGAAGGGAUCUUGU” were 13.3 nM and 12.8 nM.
In the case of “CUAGAUAUGUAAGGAUAUAUAGUGGAAUACACUAUAGAAGGUAUGUGAUAACAUGAGGAUCACCCAUGUCAUUGGAUAUCUAGA”, the “apparent Kd” value under setting [1] stood at 67.5 nM and the “apparent Kd” value under setting [2] stood at 60.3 nM.
Taken in the same sequence, the figures for “GUAAUCAGUAAUAAAAGCCCGGGCGCAGAAGGCCAGACACAUGAGGAUCACCCAUGUAUCCCUAUGGAGGAUAUGUGUCACGUG” were 72.8 nM and 22.9 nM.
Regarding “CACGAAGGAGGAUAUAUUAAGGCAGAUCCUAUACAUCGGUUACAUGAGGAUCACCCAUGUAGAAGGCCUACAAA”, the “apparent Kd” value reads like this: under setting [3], 49 nM; under setting [4], 185 nM.
With “GGCCUGUAAGGAUAUUAGUAGUAGUCAGAAAAGACUAUUACUGAGAAGGUACAUGAGGAUCACCCAUGUUGGCC”, the “apparent Kd” value was found to be 17.4 nM under setting [3] and 20.1 nM under setting [4].
Taken in the same sequence, the figures for “AUAUAUCAUACAGGAUAUACAUGAGGAUCACCCAUGUGUCCUCCAUAAUUGACACCAAUUAUGCUGUAGAAGGGUAUGAUAUAU” were 293 nM and 258 nM.
As to “CUCAUGUAAGGAUAUGACUACAUAAAAAAAAAAAAAUGUAGUCAGAAGGUACAUGAGGAUCACCCAUGUACAAA”, the “apparent Kd” value turned out to be 53.7 nM under setting [3] and 35 nM under setting [4].
Taken in the same sequence, the figures for “UUUUUGUCAGGAUAUCGUUAAUUUAAUUGUUUGUAUUAGUUCGAGAAGGGACAUGAGGAUCACCCAUGUAUUUU” were 41.1 nM and 103 nM.
For “GAUUCACAUGAGGAUCACCCAUGUGAGGAUAUAGUGCAGGAGGCGGAUAUCCACCUCUCUAGAAGGCACACGGG”, in that order: 21.8 nM and 24.1 nM.
Taken in the same sequence, the figures for “CAAGCGGGAGGAUAUACAGGGUUGUCCGAAAAUCGCCAGCCACAUGAGGAUCACCCAUGUAGAAGGCCUAUAGA” were 53 nM and 23.9 nM.
In the case of “GCAGGUUAAGUCAGGAUAUACCUAUGGAUACAUAGGUAGAAGGGACAUGAGGAUCACCCAUGUGACUCACCUGC”, the “apparent Kd” value came to 27.9 nM under setting [3] and 57.6 nM under setting [4].
With “GUGCAUACGUGAGGAUAUGUAUUAGAUAGUGGUACAGAAGGCAUGUCUGAUGACAUGAGGAUCACCCAUGUUGGCACAGUGCGC”, the “apparent Kd” value reads like this: under setting [1], 59.7 nM; under setting [2], 29.6 nM.
Turning to “AACUCAGCAGGAUAUACAUACAAAUCCAUCAUGCCGUUUGAACAUGAGGAUCACCCAUGUAGAAGGGCUCACAC”, the “apparent Kd” value was 28.7 nM under setting [3] and 51.5 nM under setting [4].
On to “UUGGCGACGUAGAAGGGUGACAUGAGGAUCACCCAUGUGCCGAUAUUUCUCGAGAUAUGUCGGCCACAGGAUAUACGUGCCAUC”, for which the “apparent Kd” value under setting [1] was 59.3 nM and the “apparent Kd” value under setting [2] is 31.9 nM.
With “CGUGUUGACGAAGGAUAUGGAUACAUGAGGAUCACCCAUGUUUAAUUUGUGAUUUUGUUAAAGUACCAGAAGGUCGAAUACACG”, the “apparent Kd” value runs as follows: under setting [3], 142 nM; under setting [4], 118 nM.
In the case of “GUGAUACAUGAGGAUCACCCAUGUCAGGAUAUGAUACUAUGUACUUCGGUACAUAGUAUCAGAAGGGACAGUGA”, the “apparent Kd” value is 138 nM under setting [3] and 92.5 nM under setting [4].
For “GUAAAUCAUGUAGGAUAUGCAUGGCGAAGCUACGCAGAAGGACAUGAGGAUCACCCAUGUCUCUCCGUCUGCAUACAGACGGAG”, the “apparent Kd” value by setting is: under setting [3], 26.9 nM; under setting [4], 230 nM.
With “AUUAAACAUGAGGAUCACCCAUGUCAACAAAGUCGAGGAUAUGGGCAAAUAAAAUAAGUACCAGAAGGCGAAUAAU”, the “apparent Kd” value came to 113 nM under setting [1] and 24.2 nM under setting [2].
Taken in the same sequence, the figures for “CGUGUCGUAUGAGGAUAUGGUCAGCUUUGCUGACCAGAAGGCAUGUCAAUAGACAUGAGGAUCACCCAUGUAGUAAAGACACGA” were 378 nM and 40.6 nM.
For the sequence “AAUAAUAGCGAGGAUAUCGUAUCGGAAACGAUACGAGAAGGCGUAACAUGAGGAUCACCCAUGUUCCUCAAUAA”, the “apparent Kd” value under setting [3] was 38 nM and the “apparent Kd” value under setting [4] amounted to 313 nM.
For “AAGCGAGGGACAGGAUAUGCAGCGAAACUCGCCGCAGAAGGGUCGACAUGAGGAUCACCCAUGUCCUUACGCUCCAAGUAGUGG”, the “apparent Kd” value under setting [1] is 232 nM and the “apparent Kd” value under setting [2] came out at 299 nM.
Turning to “AAGUCGUGAGGAUAUACAUGGAUAUACAUUUAUGUGGACCUACAUGAGGAUCACCCAUGUAGAAGGCACGAAUA”, the “apparent Kd” value is, setting by setting: under setting [3], 85.2 nM; under setting [4], 69.4 nM.
For the sequence “UUUUAGGGAGGAUAUACAUUUUUUUUAUUAUCCUCAUUAUUACAUGAGGAUCACCCAUGUAGAAGGCCCAUUUU”, the “apparent Kd” value under setting [3] came to 60.7 nM and the “apparent Kd” value under setting [4] is 146 nM.
Take “UUUUAACUACAAUUACAUGAGGAUCACCCAUGUUUUGGGAUGCAGGAUAUGUGGUAUAUUAAUUAACAGAAGGGCAAUAAUUAA”: the “apparent Kd” value is, setting by setting: under setting [1], 57.6 nM; under setting [2], 46.4 nM.
For “GUCGGAAACGACAAAAGUACCCGAGCAGAAGGGUGAAAACAUGAGGAUCACCCAUGUAAAUAAUCACAGGAUAUGCUCGGGUAC”, the “apparent Kd” value runs as follows: under setting [1], 6.09 nM; under setting [2], 4.43 nM.
Taken in the same sequence, the figures for “AAGUUUUUACAAGGAUAUCAGUUGUUUAUAAAUUAAACAUGAGGAUCACCCAUGUAACAAAGGAGUGAGAAGGUGUGAUGGAAA” were 545 nM and 283 nM.
Regarding “UUGUUAGCAGGAUAUAUCCACGACCACAUGAGGAUCACCCAUGUGGCCGCUUGAGGUUGUAUAGAAGGGCUUUGUU”, the “apparent Kd” value by setting is: under setting [3], 13.8 nM; under setting [4], 14.3 nM.
Consider “UUAUGUUAUGUAGGAUAUCACUUUAAUUGAUUAAUAUAUGAAUAUAGAAUUUGAGAAGGACAUUUACAUGAGGAUCACCCAUGU”, for which the “apparent Kd” value reads like this: under setting [3], 12.3 nM; under setting [4], 8.5 nM.
“GGGUACAUGGGAGGAUAUGGGAAGAUACAUGAGGAUCACCCAUGUUUAAGAAUGCCGAGAGGCAACUAGAAGGCCCAUGUACCG”: the “apparent Kd” value under setting [1] worked out at 1040 nM and the “apparent Kd” value under setting [2] was 49 nM.
Consider “GGGCUCGGAGGAUAUACAAUUCUGGGCUGAAAGGCUCGGGUACAUGAGGAUCACCCAUGUAGAAGGUCGGGUCU”, for which the “apparent Kd” value under setting [3] amounted to 15.9 nM and the “apparent Kd” value under setting [4] was found to be 15.9 nM.
Take “CCUAUGUGAGGAUAUAGCCACAUUACGAAUAAGUAGUGUGGCUAGAAGGUACAUGAGGAUCACCCAUGUAUGGG”: the “apparent Kd” value is, setting by setting: under setting [3], 167 nM; under setting [4], 84.1 nM.
Regarding “AACAAUCUAUCUGAGGAUAUCAUGAAAUAAACAUGAGGAUCACCCAUGUGCAGGAAAUCUGCAUAUGAGAAGGCAGAUAGAUUGA”, the “apparent Kd” value amounted to 1340 nM under setting [1] and 56.1 nM under setting [2].
“GCACGGUAAGUGAGGAUAUACCUCUGGAUACAGAGGUAGAAGGCACAUGAGGAUCACCCAUGUCUAAGCCGUGC”: the “apparent Kd” value is 17.1 nM under setting [3] and 24.1 nM under setting [4].
Taken in the same sequence, the figures for “UGUCGGAGCAGAGGAUAUUACAUGAGGAUCACCCAUGUAGGAACCAAUAGCUGGAAACAGCAAUGUAAGAAGGCUGCUCCGACA” were 19.6 nM and 267 nM.
For “GUCAGCUCGUGAGGAUAUACAUAAUAUCAAGAUCACAUGAGGAUCACCCAUGUAGAAGGCACGAGCUGAUAAGCACGAAAGUGC”, in that order: 12.1 nM and 102 nM.
For “AAAAAUGGAGGAUAUACAUGAGGAUCACCCAUGUGUGGCCAUACUAUGUGCUCGUCAGGUAGAAGGCCAAAAAA”, the “apparent Kd” value runs as follows: under setting [3], 28.7 nM; under setting [4], 46 nM.
Turning to “UUUCCUGGAGGAUAUACAUGAGGAUCACCCAUGUGGUUCGGAUUAAGCGGCUUACGCGGUAGAAGGUUAGACUU”, the “apparent Kd” value stood at 108 nM under setting [3] and 85.1 nM under setting [4].
As to “GUAGCAUACCGAGGAUAUUCAGGGCGUGAAUAAACAUGAGGAUCACCCAUGUGGCGAAAGCCUAGGGAGAAGGCGGAAUGCUAC”, the “apparent Kd” value reads like this: under setting [1], 25.9 nM; under setting [2], 19.1 nM.
As to “GUAGUUAGUAAAGGAUAUUAGUGUGUGUAAUAUUGAGAAGGUUACAUGAGGAUCACCCAUGUGAUCAAUCACUGUUAAGGUUGC”, the “apparent Kd” value under setting [3] stood at 6.6 nM and the “apparent Kd” value under setting [4] stood at 6.42 nM.
For “AAAACAGUGUAGGAUAUGGCUGGGCUGAAAAUGCUAGAAGGACACACAUGAGGAUCACCCAUGUGACUUCGUGC”, the “apparent Kd” value stood at 13.8 nM under setting [3] and 15.5 nM under setting [4].
Taken in the same sequence, the figures for “UAGGAGCAAGGAUAUACGAGGAUAUGGUAGUUUGUAGAGUGACAUGAGGAUCACCCAUGUAGAAGGUGCGUGUG” were 123 nM and 99.7 nM.
For “AAUCGUAGAACGAUCACUACCAGUCAGGAUAUACAUGAGGAUCACCCAUGUCGUGUCGACAGCAUGUAGAAGGGACGGUUAUAU”, in that order: 27.1 nM and 66 nM.
Taken in the same sequence, the figures for “CAGUACUGAGGAUAUACAUGAGGAUCACCCAUGUGUUCGAUACUAGUGAGGUCGAUUAGUAGAAGGCAGUACUG” were 21.3 nM and 248 nM.
Take “AUCCGGCGUGUAGGAUAUGGAACCGAUUAGGAUCCAGAAGGACAUGAGGAUCACCCAUGUACAUGUAAACAGUCAUCACCGGAA”: the “apparent Kd” value runs as follows: under setting [3], 10.9 nM; under setting [4], 65.3 nM.
